The source of these data is ChEMBL document CHEMBL1153575, “Synthesis and in vitro anticancer activity of 2,4-azolidinedione-acetic acids derivatives” (2009).

Structures are written as SMILES.

Holding throughout (assay type): functional
In assay [1] the test system is CAKI-1. As to the kind of experiment: Cytotoxicity against human Caki1 cells assessed as cell growth at 10 uM after 48 hrs by sulforhodamine B assay. Particulars: CAKI-1, 48 h, read-out: Activity. An outline of the steps:
(§1)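 Single-dose primary screen at 10^-5 M (final) across a panel of about 60 human tumour cell lines. Cells were inoculated and preincubated 24–48 h, then the compound was added once and incubated a further 48 h. Protein was stained with sulforhodamine B and read spectrophotometrically. Percent growth is given relative to untreated control cells.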
Background: In SRB staining, fixed cells bind dye roughly in proportion to their protein.

In assay [2] the test system is SR. As to the kind of experiment: Cytotoxicity against human SR cells assessed as cell growth at 10 uM after 48 hrs by sulforhodamine B assay. Particulars: read-out: Activity. Summed up:
as §1

In assay [3] the test system is UO-31. Briefly: Cytotoxicity against human UO31 cells assessed as cell growth at 10 uM after 48 hrs by sulforhodamine B assay. Particulars: UO-31, 48 h, read-out: Activity. Summed up:
as §1

Assay [4] has as its system HCT-116. Briefly: Cytotoxicity against human HCT116 cells assessed as cell growth at 10 uM after 48 hrs by sulforhodamine B assay. Particulars: HCT-116, 48 h, read-out: Activity. An outline of the steps:
as §1

Assay [5] relates to TK-10. Briefly: Cytotoxicity against human TK10 cells assessed as cell growth at 10 uM after 48 hrs by sulforhodamine B assay. Particulars: TK-10, 48 h, read-out: Activity. An outline of the steps: as §1
Assay [6] concerns RPMI-8226. As to the kind of experiment: Cytotoxicity against human RPMI8226 cells assessed as cell growth at 10 uM after 48 hrs by sulforhodamine B assay. Particulars: RPMI-8226, 48 h, read-out: Activity. Summed up: as §1
For assay [7], the system named is OVCAR-5. As to the kind of experiment: Cytotoxicity against human OVCAR5 cells assessed as cell growth at 10 uM after 48 hrs by sulforhodamine B assay. Particulars: OVCAR-5, 48 h, read-out: Activity. An outline of the steps:
as §1

Assay [8] concerns ACHN. As to the kind of experiment: Cytotoxicity against human ACHN cells assessed as cell growth at 10 uM after 48 hrs by sulforhodamine B assay. Particulars: read-out: Activity. Summed up:
as §1

Assay [9] is described as follows: Cytotoxicity against human IGROV cells assessed as cell growth at 10 uM after 48 hrs by sulforhodamine B assay. Particulars: read-out: Activity. Summed up:
as §1

Regarding `NS(=O)(=O)c1ccc(NC(=O)CC2SC(=O)NC2=O)cc1` (configuration not stated), the growth at 10 µM in [1] worked out at 54.2%.
For the compound `CN(C)c1ccc(/C=C2\SC(=O)N(CC(=O)Nc3ccccc3C(F)(F)F)C2=O)cc1`, in assay [2], the growth at 10 µM turned out to be 45.8%.
In the case of `O=C(CN1C(=O)S/C(=C\c2ccc(Cl)cc2)C1=O)Nc1ccccc1C(F)(F)F`, the growth at 10 µM in [3] was 75.8%.
For `CN(C)c1ccc(/C=C2\NC(=O)N(CC(=O)Nc3ccccc3C(F)(F)F)C2=O)cc1`, in assay [4], the growth at 10 µM was found to be 31%.
Take `NS(=O)(=O)c1ccc(NC(=O)CN2C(=O)CNC2=O)cc1`: the growth at 10 µM in assay [3] was found to be 26%.
Turning to `O=C(CN1C(=O)S/C(=C\C=C\c2ccccc2)C1=O)Nc1ccccc1C(F)(F)F`, in assay [5], the growth at 10 µM was 62.5%.
`O=C(CN1C(=O)N/C(=C\C=C\c2ccccc2)C1=O)Nc1ccccc1C(F)(F)F`: in assay [6], the growth at 10 µM worked out at 26.6%.
Turning to `NS(=O)(=O)c1ccc(NC(=O)CC2NC(=O)NC2=O)cc1` (configuration not stated), the growth at 10 µM in assay [2] is 68.3%.
In the case of `COc1ccc(/C=C2\NC(=O)N(CC(=O)Nc3nccs3)C2=O)cc1`, the growth at 10 µM in assay [7] is 76.5%.
On to `O=C(CN1C(=O)N/C(=C\c2ccccc2)C1=O)Nc1ccc(Cl)cc1`, for which the values for the growth at 10 µM in assay [3], in assay [8] and in assay [9] were -83.1%, 1.51% and -3.51%, respectively.
